{
  "source": "ChEMBL document CHEMBL1145328",
  "about": "“Synthesis, crystal structure, structure-activity relationships, and antiviral activity of a potent SARS coronavirus 3CL protease inhibitor” (J Med Chem, 2006)",
  "key": {"Human coronavirus 229E": {"test_system": "Human coronavirus 229E", "assay": "Inhibition of human coronavirus 229E 3CL protease", "format": "functional", "method_in_brief": "(§1)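 SARS 3CLpro (75 nM) or 229E 3CLpro (75 nM), recombinant, expressed as GST fusion in E. coli BL21(DE3)pLysS and released with factor Xa. Enzyme preincubated with compound 20 min at 25 °C. Reaction in Tris-HCl pH 7.5, NaCl, EDTA, DTT and BSA, 30 min at 25 °C, stopped with TFA. Conversion measured by reverse-phase HPLC peak areas. Ki by Cheng–Prusoff.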"}, "MRC5 [1]": {"test_system": "MRC5", "assay": "Cytotoxicity against MRC5 cells infected with human coronavirus 229E", "format": "functional, cell-based"}, "Replicase polyprotein 1a": {"target": "Replicase polyprotein 1a (Severe acute respiratory syndrome-related coronavirus, UniProt P0C6U8)", "assay": "Inhibition of SARS coronavirus 3CL protease", "method_in_brief": "as §1"}, "MRC5 [2]": {"test_system": "MRC5", "assay": "Antiviral activity against human coronavirus 229E in MRC5 cells assessed as reduction in viral load", "format": "functional", "method_in_brief": "(§2)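 HCoV 229E (ATCC VR-740) stocks were grown in MRC-5 cells. MRC-5 cells were preabsorbed with 40 pfu/well virus for 1 h, then unabsorbed virus was removed and serially diluted compound added. Supernatants were harvested and TCID50 titred on fresh MRC-5 cells. Titre is given as log TCID50/mL.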"}, "[3]": {"assay": "Stability in mouse plasma after 120 mins", "format": "ADME", "conditions": "read-out: Stability", "method_in_brief": "(§3)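 Human, mouse or rat plasma was prewarmed 5 min at 37 °C. Compound was added from a 100 µM stock in 1% DMSO to give 90% plasma. Samples were shaken at 37 °C for 0, 30 or 120 min, then quenched in acetonitrile with internal standard and centrifuged. Supernatant was diluted and analysed by LC/MS. Result is % of initial remaining.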"}, "SARS-CoV [4]": {"test_system": "SARS-CoV", "assay": "Antiviral activity against SARS coronavirus in VeroE6 cells assessed as reduction in viral load at 2.5 uM", "format": "functional, Severe acute respiratory syndrome-related coronavirus"}, "[5]": {"assay": "Stability in human plasma after 120 mins", "format": "ADME, cell-free", "conditions": "read-out: Stability", "method_in_brief": "as §3"}, "MRC5 [6]": {"test_system": "MRC5", "assay": "Antiviral activity against human coronavirus 229E in MRC5 cells assessed as reduction in viral load at 1.25 uM", "format": "functional", "method_in_brief": "as §2"}, "Plasma [7]": {"test_system": "Plasma", "assay": "Stability in rat plasma", "format": "ADME, cell-free", "method_in_brief": "as §3"}, "SARS-CoV [8]": {"test_system": "SARS-CoV", "assay": "Antiviral activity against SARS coronavirus in VeroE6 cells assessed as reduction in viral load at 0.625 uM", "format": "functional, Severe acute respiratory syndrome-related coronavirus"}, "Vero": {"test_system": "Vero", "assay": "Cytotoxicity against VeroE6 cells infected with SARS coronavirus", "format": "functional, cell-based", "conditions": "Chlorocebus sabaeus"}, "MRC5 [9]": {"test_system": "MRC5", "assay": "Antiviral activity against human coronavirus 229E in MRC5 cells assessed as reduction in viral load at 0.625 uM", "format": "functional", "method_in_brief": "as §2"}, "SARS-CoV [10]": {"test_system": "SARS-CoV", "assay": "Antiviral activity against SARS coronavirus in VeroE6 cells assessed as reduction in viral load at 1.25 uM", "format": "functional, Severe acute respiratory syndrome-related coronavirus"}, "MRC5 [11]": {"test_system": "MRC5", "assay": "Antiviral activity against human coronavirus 229E in MRC5 cells assessed as reduction in viral load at 5 uM", "format": "functional", "method_in_brief": "as §2"}, "[12]": {"assay": "Stability in rat plasma after 120 mins", "format": "ADME, cell-free", "conditions": "read-out: Stability", "method_in_brief": "as §3"}, "Mus musculus": {"organism": "Mus musculus", "assay": "Stability in mouse plasma", "format": "ADME", "method_in_brief": "as §3"}, "SARS-CoV [13]": {"test_system": "SARS-CoV", "assay": "Antiviral activity against SARS coronavirus in VeroE6 cells assessed as reduction in viral load", "format": "functional, Severe acute respiratory syndrome-related coronavirus"}, "MRC5 [14]": {"test_system": "MRC5", "assay": "Protection of MRC5 cells infected with human coronavirus 229E at 1 uM", "format": "functional, cell-based", "method_in_brief": "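MRC-5 cells at 90% confluence were infected for 1 h with 10-fold serial dilutions of HCoV 229E stock. Unabsorbed virus was removed and cells overlaid with 0.3% agarose. Compound was present in the medium for 4 days. Cells were then fixed with 10% formalin and stained with 0.5% crystal violet to see plaques.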"}, "Plasma [15]": {"test_system": "Plasma", "assay": "Stability in human plasma", "format": "ADME, cell-free", "method_in_brief": "as §3"}, "SARS-CoV [16]": {"test_system": "SARS-CoV", "assay": "Antiviral activity against SARS coronavirus in VeroE6 cells assessed as reduction in viral load at 10 uM", "format": "functional, Severe acute respiratory syndrome-related coronavirus"}, "MRC5 [17]": {"test_system": "MRC5", "assay": "Antiviral activity against human coronavirus 229E in MRC5 cells assessed as reduction in viral load at 2.5 uM", "format": "functional", "method_in_brief": "as §2"}, "SARS-CoV [18]": {"test_system": "SARS-CoV", "assay": "Antiviral activity against SARS coronavirus in VeroE6 cells assessed as reduction in viral load at 5 uM", "format": "functional, Severe acute respiratory syndrome-related coronavirus"}, "[19]": {"assay": "Stability in rat plasma after 30 mins", "format": "ADME, cell-free", "conditions": "read-out: Stability", "method_in_brief": "as §3"}, "[20]": {"assay": "Stability in mouse plasma after 30 mins", "format": "ADME", "conditions": "read-out: Stability", "method_in_brief": "as §3"}, "[21]": {"assay": "Stability in human plasma after 30 mins", "format": "ADME, cell-free", "conditions": "read-out: Stability", "method_in_brief": "as §3"}},
  "note": "Activity calls are given as the source filed them. The rule behind the calls is not given here.",
  "data": [
    {"smiles": "CCOC(=O)/C=C/[C@H](C[C@@H]1CCNC1=O)NC(=O)[C@H](Cc1ccc(F)cc1)NC(=O)[C@@H](NC(=O)c1cc(C)on1)C(C)C", "values": [
      {"measurement": "Ki", "setting": "Human coronavirus 229E", "result": "> 10000", "unit": "nM"},
      {"measurement": "IC50", "setting": "MRC5 [1]", "result": "> 20000", "unit": "nM"},
      {"measurement": "Ki", "setting": "Replicase polyprotein 1a", "result": "> 10000", "unit": "nM"}
    ]},
    {"smiles": "CC(OC(C)(C)C)[C@H](NC(=O)OCc1ccccc1)C(=O)N[C@@H](CC1CCCCC1)C(=O)N[C@H](C=O)C[C@@H]1CCNC1=O", "note": "(some centres undefined)", "values": [
      {"measurement": "log10 TCID50", "setting": "MRC5 [2]", "result": 6.51},
      {"measurement": "remaining at 2 h", "setting": "[3]", "result": 71, "unit": "%"},
      {"measurement": "log10 TCID50", "setting": "SARS-CoV [4]", "result": 5},
      {"measurement": "Ki", "setting": "Human coronavirus 229E", "result": 68, "unit": "nM"},
      {"measurement": "remaining at 2 h", "setting": "[5]", "result": 83, "unit": "%"},
      {"measurement": "IC50", "setting": "MRC5 [1]", "result": 140, "unit": "nM"},
      {"measurement": "log10 TCID50", "setting": "MRC5 [6]", "result": 1.3},
      {"measurement": "Stability", "setting": "Plasma [7]", "result": 100, "unit": "%"},
      {"measurement": "log10 TCID50", "setting": "SARS-CoV [8]", "result": 6.4},
      {"measurement": "IC50", "setting": "Vero", "result": 600, "unit": "nM"},
      {"measurement": "log10 TCID50", "setting": "MRC5 [9]", "result": 3},
      {"measurement": "log10 TCID50", "setting": "SARS-CoV [10]", "result": 6},
      {"measurement": "log10 TCID50", "setting": "MRC5 [11]", "result": 1.3},
      {"measurement": "remaining at 2 h", "setting": "[12]", "result": 73, "unit": "%"},
      {"measurement": "Stability", "setting": "Mus musculus", "result": 100, "unit": "%"},
      {"measurement": "Ki", "setting": "Replicase polyprotein 1a", "result": 53, "unit": "nM"},
      {"measurement": "log10 TCID50", "setting": "SARS-CoV [13]", "result": 6.7},
      {"measurement": "Activity", "setting": "MRC5 [14]", "result": "Active"},
      {"measurement": "Stability", "setting": "Plasma [15]", "result": 100, "unit": "%"},
      {"measurement": "log10 TCID50", "setting": "SARS-CoV [16]", "result": 2},
      {"measurement": "log10 TCID50", "setting": "MRC5 [17]", "result": 1.3},
      {"measurement": "log10 TCID50", "setting": "SARS-CoV [18]", "result": 2},
      {"measurement": "remaining at 0.5 h", "setting": "[19]", "result": 70, "unit": "%"},
      {"measurement": "remaining at 0.5 h", "setting": "[20]", "result": 84, "unit": "%"},
      {"measurement": "remaining at 0.5 h", "setting": "[21]", "result": 81, "unit": "%"}
    ]},
    {"smiles": "CCOC(=O)/C=C/[C@H](C[C@@H]1CCNC1=O)NC(=O)[C@H](CC(C)C)NC(=O)[C@@H](NC(=O)OCc1ccccc1)C(C)OC(C)(C)C", "note": "(some centres undefined)", "values": [
      {"measurement": "IC50", "setting": "MRC5 [1]", "result": 880, "unit": "nM"},
      {"measurement": "Ki", "setting": "Replicase polyprotein 1a", "result": 58, "unit": "nM"}
    ]},
    {"smiles": "CCOC(=O)/C=C/[C@H](C[C@@H]1CCNC1=O)NC(=O)[C@H](CC(C)C)NC(=O)[C@@H](NC(=O)OCc1ccccc1)C(C)C", "values": [
      {"measurement": "IC50", "setting": "MRC5 [1]", "result": 9100, "unit": "nM"},
      {"measurement": "Ki", "setting": "Replicase polyprotein 1a", "result": 660, "unit": "nM"}
    ]},
    {"smiles": "CCOC(=O)/C=C/[C@H](C[C@@H]1CCNC1=O)NC(=O)[C@H](Cc1ccccc1)NC(=O)[C@@H](NC(=O)OCc1ccccc1)C(C)C", "values": [
      {"measurement": "IC50", "setting": "MRC5 [1]", "result": 13200, "unit": "nM"},
      {"measurement": "Ki", "setting": "Replicase polyprotein 1a", "result": 2260, "unit": "nM"}
    ]}
  ]
}
